Measured values taken from PubChem BioAssay AID1019 (Sanford-Burnham Center for Chemical Genomics, 2008).
The campaign covered roughly 190,000 compounds. Fewer than 10 were called active.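 The calls were made as follows: active = over 50% inhibition of intestinal alkaline phosphatase at 20 µM in the single-dose screen; inactive = the rest.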 Not all results are given here.

Test system: alkaline phosphatase, intestinal [Bos taurus]
Experiment: bovine intestinal alkaline phosphatase inhibitors, primary screen, selectivity assay for TNAP inhibitor project, biochemical, bovine IAP, CDP-star luminescence (AID 1019)
Settings: purified bovine IAP, 30 min, at 20 µM, hits give high values
How it was run: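 test system = bovine IAP enzyme | medium = DEA buffer 100 mM, pH 9.8, with MgCl2 1.0 mM, ZnCl2 0.02 mM | detection = luminescence | dosing = single compound dose of 20 µM, 2% DMSO final | incubation = 30 min reaction at room temperature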

inhibition, inactive:
CCCC(=O)OCC(=O)Nc1cc(Cl)ccc1[N+](=O)[O-] 12.7%, O=C(COC(=O)CC1CC2CCC1C2)NC(=O)NC1CCCC1 (centres undefined) -11.4%, COC(=O)c1ccc(NC(=S)Nc2cccc(C)n2)cc1 0.2%, COc1ccccc1NC(=O)c1cc(Cl)nnc1Cl -4%, O=C(CCc1ccc(S(=O)(=O)N2CCOCC2)cc1)NN=C1CCCCCCC1 5%, O=C(COC(=O)CCCNC(=O)c1ccc(Cl)cc1)Nc1cc(Cl)ccc1Cl 33.8%, COc1cccc(/C=N/NC(=O)CNC(=O)c2ccc(S(=O)(=O)N3CCOCC3)cc2)c1OC 16.1%, CS(=O)(=O)Nc1ccc(C2=NN(S(C)(=O)=O)C(c3cccs3)C2)cc1 (centres undefined) -11%, O=C(COC(=O)c1ccc(O)cc1)Nc1nccs1 -1.9%, COc1ccc(C(=O)NC2(C(F)(F)F)NC(=O)N(CCCc3ccccc3)C2=O)c(OC)c1OC (centres undefined) -13%, CCCCC1N2CC3([N+](=O)[O-])CN1CC([N+](=O)[O-])(C2)C3(C)C (centres undefined) 3.9%, Cc1cc(F)ccc1S(=O)(=O)N1CCCOC1CNC(=O)C(=O)NCCC1=CCCCC1 (centres undefined) 6.4%, CC(C)=C1C2CCC1C1C(=O)N(NC(=O)c3ccco3)C(=O)C21 (centres undefined) 41.2%, Cc1csc(NC(=O)CSc2ccc(-c3ccc(F)cc3)nn2)n1 -3.9%, CN(CC(=O)NCCc1ccccc1)S(=O)(=O)c1cnc[nH]1 5.2%, O=S1(=O)CCC(NC(=S)SCc2ccccc2Br)C1 (centres undefined) 23.3%, CCCCNC(=O)CCn1c(=O)c2ccccc2n(Cc2cc(C)ccc2C)c1=O 15.7%, NC(=O)C1=C[C@H](c2csc3ccccc23)C[C@H](OCc2ccc(CO)cc2)O1 -16.7%, S=C(NC1CCCCC1)NN1CCOCC1 -0.1%, COc1ccccc1NC(=O)CCSc1nnc(-c2ccc(O)cc2)o1 3.5%, Nc1cccc(CCc2nc3ccccc3[nH]2)c1 12%, O=[N+]([O-])c1ccc(NCCCO)c(C(F)(F)F)c1 -0.5%, CC(C)c1nc2sc3c(c2c(=O)n1N)CC(C)(C)OC3 -5%, O=C(Nc1cccc(C(F)(F)F)c1)c1cnccn1 5.6%, COc1ccc(OCCCn2cccc2/C=C2/C(=N)N3OC(C)=CC3=NC2=O)cc1 13.7%, CCOC12CC(C)(C)CC(C)(CC3=C1C(=O)CC(C)(C)C3)C2 (centres undefined) -12.4%, Cn1c(CCCOc2ccc(Cl)cc2Cl)n[nH]c1=S 25.8%, CCCCN(CC)C(=S)Nc1ccc2nc3n(c(=O)c2c1)CCCCC3 -16.6%, O=C(CCc1ccccc1)NCCc1cccs1 1.2%, O=C(NN1C(=O)C2C3C=CC(O3)C2C1=O)c1ccccc1 (centres undefined) -0.3%, CN(C(=O)CSc1nnc(-c2c[nH]c3ccccc23)o1)C1CCS(=O)(=O)C1 (centres undefined) -2.2%, CCc1cccc2c(=O)c(C(=O)NCCCOC)c[nH]c12 -5.7%, COc1ccc(CCNC(=O)COC(=O)Cc2cc(OC)c(OC)c(OC)c2)cc1 -4.1%, O=c1cc(CN2CCN(S(=O)(=O)/C=C/c3ccccc3)CC2)c2ccc(O)cc2o1 1.7%, Cc1cccc(N2CCN(C(=O)/C=C/c3ccco3)CC2)c1C 6.3%, CCCCn1nc(C(=O)OCC(=O)Nc2sccc2C(N)=O)c2ccccc2c1=O -0.9%, COc1ccnc(Oc2ccccc2)n1 -11%, O=C1CCCC(O)=C1N=Nc1ccc2ncsc2c1 6.3%, O=C(C1=C[C@H](c2ccc(C(F)(F)F)cc2)C[C@H](OCc2ccc(CO)cc2)O1)N1CCN(Cc2ccccc2)CC1 -12.1%, COC(=O)c1sc(N)c(C(=O)OC)c1COC(=O)CNS(=O)(=O)c1ccc(C)cc1 11.4%, CN(c1ccccc1)S(=O)(=O)c1cc(C(=O)OCC(=O)N2CCN(C(=O)c3ccco3)CC2)ccc1Cl -7.4%, C=CCNC(=S)N1CCN(CCN=Cc2c(C)[nH]n(-c3ccc([N+](=O)[O-])cc3)c2=O)CC1 -6.4%, CCC(C)N(C)C1CCN(C(=S)Nc2ccc(OC)cc2)CC1 (centres undefined) -6.9%, CCC(C)NC(=O)Cn1nc(C(F)(F)F)c2c1CCC2 (centres undefined) -10.6%, CCOc1ccc(-c2n[nH]c(C)c2-c2ccccn2)c(O)c1 -27.5%, O=C(c1cc(Cl)cc(Cl)c1)N1CCC(=O)N(C(COCc2ccccc2)Cc2ccccc2)CC1 (centres undefined) -2.4%, COc1ccc(Cn2c(=O)cc(C)[nH]c2=S)cc1 9.8%, Cc1ccc(Cl)cc1NC(=O)COC(=O)CC(C)(C)C -16%, CCc1ccc(N2CC(O)=C(c3nc4ccccc4c(=O)[nH]3)C2=N)cc1 -19.9%, CC(C)c1cc(NCc2ccccn2)n2c(nc3ccccc32)c1C#N -20.8%, CC(C)[C@@H]1NC(=O)c2cc([N+](=O)[O-])cc(I)c2NCCC[C@@H](C(=O)NC(CC(=O)O)C(N)=O)NC(=O)[C@H](CO)NC1=O (some centres undefined) 6.3%, Cc1ccc(-c2ccc(/C=N/NC(=O)CN3CCOCC3)o2)cc1[N+](=O)[O-] -0.9%, C/C(=N\NC(=O)C(N)=O)c1ccc2c(c1)OCCO2 -4.3%, Cc1ccc(NC(=O)c2cccnc2C(=O)Nc2ccc(C)cc2)cc1 -4.3%, Cc1ccc(CN2CCN(Cc3cccc(C)n3)CC2CCO)cc1 (centres undefined) -23.9%, CCN(CC)c1ccc(C(=O)c2cnc(/N=C/N(C)C)s2)cc1 11.8%, CC(C)CNC(=O)C(=O)Nc1ccc(N(C)C)cc1 -7.9%, O=C(CSc1nnc(-c2ccc([N+](=O)[O-])cc2)o1)Nc1ccccn1 -24.6%, CCO[C@@H]1OC(C(N)=O)=C[C@H](c2ccc(Br)cc2)[C@H]1CCCO -2%
